High-throughput results: PubChem BioAssay, The Scripps Research Institute Molecular Screening Center
ZTA DNA inh = counter-screen for EBNA-1 inhibitors: inhibitors of Epstein-Barr virus ZTA; ZTA-DNA binding, fluorescence polarization; AID 2234; P03206; inhibition, % at 11 µM; 320,000 compounds, 0.15% hits; in the data active = inhibition above about 33%
Target sequence (P03206 whole entry, looked up): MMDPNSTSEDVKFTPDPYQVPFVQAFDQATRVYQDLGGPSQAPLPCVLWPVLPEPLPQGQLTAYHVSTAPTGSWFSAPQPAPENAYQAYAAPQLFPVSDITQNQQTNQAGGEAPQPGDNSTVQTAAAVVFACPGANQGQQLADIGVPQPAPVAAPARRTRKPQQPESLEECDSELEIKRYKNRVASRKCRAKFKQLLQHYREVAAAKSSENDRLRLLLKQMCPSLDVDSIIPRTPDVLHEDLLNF
HCV NS3 hel inh = blocks Hepatitis C virus NS3 helicase unwinding. NS3 helicase DNA unwinding, Cy5 molecular beacon fluorescence. 290,000 compounds, 0.56% hits. inhibition, % at 10.9 µM;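 active = inhibition above the mean of all tested compounds plus 3 SD, set per campaign, cut at about 35% in these data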;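 also: 0% = DMSO wells and 100% = thioflavine S control wells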
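System: Hepatitis C virus NS3 helicase domain fragment enzyme | Reagent: Annealed dual-labelled DNA beacon duplex, ATP-started | Compound dosing: 10.9 µM single point, 0.8% DMSO | Incubation: 1 h reaction at 25 °C, ATP-initiated | Technique: Cy5 fluorescence | Evaluation: Percent inhibition from t60/t0 fluorescence ratio | Benchmarks: Low DMSO, high thioflavine S at 110 µM | Replication: Singlicate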
HCV core dimer = blocks dimerization of HCV core protein; 300,000 compounds, 0.33% hits; AID 1899; inhibition, % at 5 µM; TR-FRET GST/Flag-core106 dimerization, 1536-well;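 active = inhibition above the mean of all tested compounds plus 3 SD, set per screening campaign, cut at about 45% in these data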
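Material: GST/Flag-tagged HCV core106 proteins. Incubation: 4 h, 22.5 °C incubation. Read-out basis: inhibition (%) from 671 over 617 nm ratio. Measured by: TR-FRET, excitation 340 nm, emission 617 and 671 nm.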
EBNA-1 inh = blocks EBNA-1 binding to DNA. EBNA-1 DNA binding, fluorescence polarization. 300,000 compounds, 0.34% hits. AID 1950. inhibition, % at 14.8 µM; in the data active = inhibition above about 28%
PP1 inh = blocks human PP1-alpha phosphatase, a PP5 counter-screen; P62136; purified PP1alpha, OMFP fluorescence; inhibition, % at 6.7 µM; 320,000 compounds, 0.9% hits;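 active = inhibition above the mean inhibition of all tested compounds plus 3 SD, computed separately for each screening campaign, cut at about 15% in these data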
Target sequence (P62136 whole entry, looked up): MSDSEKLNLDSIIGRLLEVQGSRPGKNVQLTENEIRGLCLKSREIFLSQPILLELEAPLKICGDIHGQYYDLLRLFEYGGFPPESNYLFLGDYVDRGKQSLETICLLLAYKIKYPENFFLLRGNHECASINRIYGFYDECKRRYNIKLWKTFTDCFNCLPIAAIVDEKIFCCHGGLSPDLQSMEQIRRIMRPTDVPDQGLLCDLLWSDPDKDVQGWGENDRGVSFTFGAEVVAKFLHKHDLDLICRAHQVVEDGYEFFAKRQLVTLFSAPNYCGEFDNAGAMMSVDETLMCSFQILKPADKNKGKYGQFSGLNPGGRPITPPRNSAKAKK
NS3 hel confirm = HCV NS3 helicase inhibition, confirmation assay. shares compounds with HCV NS3 hel inh. NS3 helicase DNA unwinding, Cy5 molecular beacon fluorescence. inhibition, % at 10.9 µM. 1,600 compounds, 31% hits;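 active = inhibition above the mean of all tested compounds plus 3 SD, cutoff set per campaign, cut at about 36% in these data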
DNA FID counter = intercalator displacement, NS3 helicase counter-screen | shares compounds with HCV NS3 hel inh | inhibition, % at 7.9 µM | DNA fluorescent intercalator displacement, fluorescence | 1,600 compounds, 4% hits; in the data active = inhibition above about 37%;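 also: 0% = vehicle and 100% = reference compound; higher means more displacement of ethidium bromide from the DNA hairpin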
* hit, by the source's call; . = not tested or not shown. Most compounds without a hit are left out; they make up all but 1.9% or so of the library.

SMILES	ZTA DNA inh	HCV NS3 hel inh	HCV core dimer	EBNA-1 inh	PP1 inh	NS3 hel confirm	DNA FID counter
NNC(=O)CN1C(=O)CN=C(c2ccccc2)c2cc(Br)ccc21	3	54*	-4	-2	-6	-14	-29
O=C(O)c1ccccc1-c1ccc(C=C2C(=O)N(c3ccccc3)C(=S)N(c3ccccc3)C2=O)o1	16	42*	10	9	6	69*	9
CCCCOC(=O)c1ccc(NC(=O)c2c(O)[nH]c(=O)[nH]c2=O)cc1	6	.	10	8	9	.	.
c1ccc2sc(C3CCNCC3)nc2c1	.	-4	.	.	.	.	.
O=P1(Oc2ccccc2)C[C@@H](O)[C@@H](O)[C@H](COCc2ccccc2)O1 (stereo partly specified)	-24	.	-10	5	1	.	.
COC(=O)c1ccccc1NC(=O)N1C[C@@H]2C[C@@H](C1)c1cccc(=O)n1C2	-8	10	-1	0	-1	.	.
Cc1cccc(-n2c(/C=C/c3ccc([N+](=O)[O-])o3)nc3ccccc3c2=O)c1	-1	61*	11	5	-1	15	1
O=C(O)c1ccccc1NC(=O)N1C[C@H]2C[C@@H](C1)c1cccc(=O)n1C2	10	42*	0	-6	-6	-9	8
CCCCN1C(=O)/C(=C/C=C/c2ccco2)C(=O)NC1=S	.	62*	.	.	.	57*	24
O=c1[nH]c(O)c(C=Nc2ccc(Cl)c(C(F)(F)F)c2)c(=O)[nH]1	-9	10	-13	-3	-1	.	.
Cc1cc(C)cc(N2C(=O)NC(=O)/C(=C\C=C\c3ccco3)C2=O)c1	11	54*	6	5	7	24	6
CCOc1cc2c(cc1OCC)-n1cccc1C(c1cccc([N+](=O)[O-])c1)NC2 (stereo unspecified)	-12	-14	-10	-8	3	.	.
CN1C(=O)/C(=C\c2ccc(Br)s2)C(=O)NC1=S	1	35	5	-5	1	.	.
CN(C)[C@@H]1C(=O)C(C(N)=O)=C(O)[C@@]2(O)C(=O)C3=C(O)c4c(O)ccc(Cl)c4[C@@](C)(O)C3C[C@@H]12 (stereo partly specified)	.	31	.	.	.	.	.
c1ccc2c(c1)[nH]c1cnccc12	-13	-3	-8	-9	-1	.	.
Clc1ccc(NC2=NCCCS2)cc1Cl	0	-7	-7	-2	3	.	.
Cc1ccccc1-n1c(O)c(C=Nc2ccc(N(C)C)cc2)c(=O)[nH]c1=O	172*	43*	-12	43*	2	-12	-14
COc1ccc(CN2C(=O)NC(=O)/C(=C/c3ccoc3)C2=O)cc1	13	54*	8	-7	-6	17	15
CCN(CC)C(=O)c1ccc2c(c1)C1C=CCC1C(C(=O)O)N2 (stereo unspecified)	.	42*	.	.	.	86*	-3
O=C1NC(=O)N(Cc2ccco2)C(=O)/C1=C/c1cccn1CCOc1ccccc1Cl	4	43*	17	3	14	2	-1
CNS(=O)(=O)c1ccc(-c2ccc(C=C3C(=O)NC(=O)NC3=O)o2)cc1	3	45*	4	2	0	-28	6
CCCCN1C(=O)/C(=C\c2ccco2)C(=O)N(CCc2ccccc2)C1=O	12	38*	25	8	10	69*	15
COC(=O)C1=C(c2c(C)noc2C)C[C@@H]2CC[C@H]1N2C(=O)N1CCC(O)(c2ccc(Cl)cc2)CC1	-6	.	.	.	-2	.	.
COc1ccc(C(c2ccc(OC)cc2)C(Cl)(Cl)Cl)cc1	-8	.	.	.	-1	.	.
CCOc1ccc(N=Cc2c(O)n(CCc3ccc(OC)c(OC)c3)c(=O)[nH]c2=O)cc1	-2	-11	0	4	-2	.	.
SMILES	ZTA DNA inh	HCV NS3 hel inh	HCV core dimer	EBNA-1 inh	PP1 inh	NS3 hel confirm	DNA FID counter
O=c1[nH]c(=S)n(-c2ccccc2F)c(O)c1C=Nc1ccc(N2CCOCC2)cc1	45*	54*	2	13	4	18	-24
CCCCn1c(NS(=O)(=O)c2ccccc2)c(C(=O)OCC)c2nc3ccccc3nc21	4	37*	5	13	4	58*	-39
Cc1c2ccncc2c(C)c2c1[nH]c1ccccc12	5	42*	-52	-6	31*	57*	83*
Cn1cccc1/C=C1/C(=O)NC(=O)N(Cc2ccc(F)cc2)C1=O	14	33	-2	3	0	.	.
CC1CCCCN1C(=O)Cn1cc(C=C2C(=O)N(C)C(=O)N(C)C2=O)c2ccccc21 (stereo unspecified)	-11	7	1	-2	-1	.	.
CC(C)c1ccc(-n2c(O)c(/C=N/NC(=O)c3ccccc3O)c(=O)[nH]c2=S)cc1	1	74*	5	-1	10	74*	21
CCN(CC)C(=O)COc1cc(C)cc2oc(=O)c3c(c12)CCCC3	.	7	.	.	.	.	.
O=C(O)Cn1cc(/C=C2\C(=O)NC(=O)N(Cc3ccco3)C2=O)c2ccccc21	21	-1	12	14	-1	.	.
CN1C(=O)C(=Cc2ccc(N3CCCCCC3)o2)C(=O)N(C)C1=S	-6	10	9	-5	-5	.	.
O=c1[nH]c(=S)n(CCC2=CCCCC2)c(O)c1/C=N/N1CCOCC1	4	41*	9	-1	-1	-8	11
COc1cccc(N2C(=O)CC(=O)NC2=O)c1	-7	28	2	0	1	.	.
Cn1cccc1/C=C1/C(=O)NC(=S)N(Cc2ccc(F)cc2)C1=O	4	45*	66*	18	14	78*	18
COC(=O)C1=C(c2cc3ccccc3s2)C[C@@H]2CC[C@H]1N2C	10	.	.	.	-3	.	.
O=c1[nH]c(=S)n(-c2ccc(Br)cc2)c(O)c1C=Nc1ccc(N2CCOCC2)cc1	6	37*	18	5	8	11	-14
Cc1cc(/C=C2/C(=O)NC(=O)N(Cc3ccco3)C2=O)c(C)n1-c1ccccc1O	-8	49*	2	1	4	-17	11
CN(C)c1ccc(N=Cc2c(O)n(CCC3=CCCCC3)c(=O)[nH]c2=O)cc1	-5	40*	2	-10	-1	-1	-8
Cc1ccc(N2C(=O)NC(=O)/C(=C/C=C/c3ccco3)C2=O)cc1	8	39*	4	8	1	-8	6
COc1ccc2c(C)c(CC(=O)N3C[C@H]4C[C@@H](C3)c3cccc(=O)n3C4)c(=O)oc2c1C	-4	6	6	3	-3	.	.
C[N+](C)(C)CC(=O)O	-14	.	-9	0	-9	.	.
CCCCn1c(NC(=O)c2ccc(Br)o2)c(C(=O)OCC)c2nc3ccccc3nc21	-13	15	-1	7	4	.	.
CC/C(=N\NC(=O)c1ccccc1O)c1c(O)n(C2CCCCC2)c(=O)[nH]c1=O	14	-16	11	3	4	.	.
CC(=O)N1CCN(c2ccc(N=Cc3c(O)n(-c4ccc(Cl)cc4)c(=O)[nH]c3=O)cc2)CC1	6	43*	30	-7	-1	-11	-27
